Shown are actives, neighbours in structure and some others; about 2.9% of the full set was active somewhere.
ATG4B inh – blocks human ATG4B protease cleavage of LC3 substrate; Q9Y4P1; ATG4B cleavage of LC3-PLA2, NBD-HPC fluorescence, 1 h; inhibition, % at 8.33 µM; actives 0.51% (n = 340,000); AID 504462; in the data active = inhibition above about 40%
Target sequence (Q9Y4P1 whole entry, looked up): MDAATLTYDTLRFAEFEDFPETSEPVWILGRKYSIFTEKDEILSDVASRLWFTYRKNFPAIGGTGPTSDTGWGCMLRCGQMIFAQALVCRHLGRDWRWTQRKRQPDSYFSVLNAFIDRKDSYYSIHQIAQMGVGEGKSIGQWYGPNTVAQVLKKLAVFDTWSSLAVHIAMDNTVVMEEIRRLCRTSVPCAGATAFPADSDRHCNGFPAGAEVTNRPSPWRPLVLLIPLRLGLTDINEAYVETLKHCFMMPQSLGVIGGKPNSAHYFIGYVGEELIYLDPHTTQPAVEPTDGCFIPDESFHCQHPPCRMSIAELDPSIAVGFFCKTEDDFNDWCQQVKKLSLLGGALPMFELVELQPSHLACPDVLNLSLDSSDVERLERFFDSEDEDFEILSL
MEKK2 WT-MEK5 – raises or lowers MEK5 binding to wildtype human MEKK2 PB1 domain; Q9Y2U5; bead flow cytometry, Alexa488-MEK5 binding to MEKK2 WT; actives lie on both sides; binding response (% of control), % at 10 µM; actives 1.1% (n = 290,000); in the data active = binding response below about 67% or above about 130%
Dynein cargo inh – blocks dynein driven cargo transport along microtubules; 3617.4 mouse cells, GR-EGFP nuclear translocation imaging; test concentration mostly 20 µM; stimulated with dexamethasone, 1 µM; stronger effect = lower value; z-score, hits read low; actives 0.47% (n = 220,000); AID 1381;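 active = plate z-score of nuclear minus cytoplasmic receptor signal below a set negative limit, without overly bright fluorescence or cell loss, cut at about -3.5 in these data, passing the limit was not always enough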;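 also: z-score of nuclear minus cytoplasmic ring GR-EGFP intensity difference per well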
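Buffer or medium: Induction medium lacking tetracycline, stripped serum | Also added: Dexamethasone agonist, 1.0 µM final, for 30 min | Timing: 48 h induction, 1 h compound, 30 min dex at 37 °C | Detection: Formaldehyde fixation, Hoechst nuclear stain, 10x automated fluorescence imaging | Measure: Nuclear versus cytoplasmic GR-EGFP signal, averaged per well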
Beta2AR agonist – human beta-2 adrenergic receptor agonism by FAP | Am2.2-beta2AR cells, FAP receptor internalization, flow cytometry | actives 0.43% (n = 340,000) | AID 504454 | response, % (no concentration beside the values);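 active = response above a set limit, near 3 SD of response in nonfluorescent compounds, cut at about 42% in these data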
MEKK2mut PB1 HTS – signal of MEK5 binding to mutant human MEKK2 PB1 domain; percent response, % at 10 µM; bead flow cytometry, Alexa488-MEK5 binding to MEKK2 mutant; actives 0.35% (n = 290,000); in the data active = percent response above about 24%, passing the limit was not always enough
MEKK3 PB1 HTS – MEKK3-MEK5 PB1 interaction, increase or decrease. Q99759. binding response (% of control), % at 10 µM. actives 1.4% (n = 290,000). bead-based flow cytometry, Alexa488-MEK5 binding to MEKK3; actives lie on both sides; 0 = blocked by unlabeled MEK5, 100 = vehicle;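 active = binding response more than 3 SD above or below the average of its plate-row segment, actives on both sides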;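 also: Alexa488 bead fluorescence after subtracting the streptavidin-only scavenger bead signal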
MEKK2wt confirm – raises or lowers MEK5 binding to wildtype human MEKK2, retest | bead flow cytometry, Alexa488-MEK5 binding to MEKK2 WT; actives lie on both sides | shares compounds with MEKK3 PB1 HTS | AID 1892 | actives 2.4% (n = 5,900) | binding response (% of control), % at 10 µM; in the data active = binding response below about 16% or above about 210%; inactive = in between
MEKK2mut confirm – signal of MEK5 binding to mutant human MEKK2, retest | shares compounds with MEKK3 PB1 HTS | bead flow cytometry, Alexa488-MEK5 binding to MEKK2 mutant | percent response, % at 10 µM | actives 2% (n = 5,900); in the data active = percent response mostly above about 71%, no sharp cut-off; inactive = mostly below about 38%;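 also: higher means compound restores mutant binding toward wildtype level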
MEKK3 confirm – confirmation of inhibitors of MEK5 binding to human MEKK3 | shares compounds with MEKK3 PB1 HTS | bead flow cytometry, Alexa488-MEK5 binding to MEKK3; stronger effect = lower value | binding response (% of control), % at 10 µM | actives 1.8% (n = 5,900) | AID 1894;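 active = binding response below 72% of control, or above a set upper limit, though filed actives all read lower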
Hits are given with their value; i = inactive; nt = not tested or not shown; ! = a repeat was not active; [ ] = another dose, or the depositor's remark.

SMILES	ATG4B inh	MEKK2 WT-MEK5	Dynein cargo inh	Beta2AR agonist	MEKK2mut PB1 HTS	MEKK3 PB1 HTS	MEKK2wt confirm	MEKK2mut confirm	MEKK3 confirm
O=C(CSc1nc2ccccc2s1)N1N=C(c2cccs2)CC1c1ccc(F)cc1 (stereo not drawn)	i	i	i	i	i	73[inhibitor]	i	i	i
Cn1cc(/C=C2\SC(=S)N(NC(=O)c3ccccc3)C2=O)c2ccccc21	i	i	i	i	i	i	nt	nt	nt
S=C(NCC1CCCO1)NC12CC3CC(CC(C3)C1)C2 (stereo not drawn)	i	6.0[inhibitor]	i	i	i	4.0[inhibitor]	i	i	i
COc1cc(C#Cc2ccc3cc(C(C)(C)O)oc(=O)c3c2)cc(OC)c1	i	nt	nt	i	nt	nt	nt	nt	nt
COc1cccc(C(=O)COC(=O)C2CC(=O)N(c3ccc(Oc4ccccc4OC)cc3)C2)c1 (stereo not drawn)	i	i	nt	i	i	i	nt	nt	nt
O=C1CC(c2cccc(Oc3ccccc3)c2)NC(=O)N1 (stereo not drawn)	i	-1.0[inhibitor]	i	i	i	0.0[inhibitor]	i	i	i
Cc1c(Nc2cc(N3CCCCCC3)c3nonc3c2[N+](=O)[O-])c(=O)n(-c2ccccc2)n1C	i	i	i	i	i	i	nt	nt	nt
Nc1c(Cl)ncnc1N/N=C/c1ccc(O)cc1	i	53.0[inhibitor]	i	i	i	51.0[inhibitor]	i	i	i
CCNc1nc(N2CCCCC2)nc(-n2nnc(C(=O)OCC)c2C)n1	i	61[inhibitor]	i	i	i	60[inhibitor]	i	i	i
CCc1ncc(CN2CCCC(C(=O)Nc3cccc(-c4ccc(F)cc4)c3)C2)cn1 (stereo not drawn)	i	i	nt	i	i	i	nt	nt	nt
CN(C)CCCN(C(=O)c1ccc(S(=O)(=O)N2CCCCCC2)cc1)c1nc2ccc(F)cc2s1	i	158.0	nt	i	i	i	i	i	i
CC(C)C(C(=O)O)N1C(=O)/C(=C/c2cccn2C)SC1=S (stereo not drawn)	i	i	i	i	i	i	nt	nt	nt
CCN(CC)C(C(=O)Nc1ccc(C(C)C)cc1)c1ccc2c(c1)OCO2 (stereo not drawn)	i	134	i	i	i	i	i	i	i
O=C(NCCc1cnn(-c2ccccc2)c1)c1cc(COc2c(F)cccc2F)on1	i	i	i	i	i	i	nt	nt	nt
CN(C)CCCNc1ncnc2oc(-c3ccccc3)c(-c3ccccc3)c12	i	134	nt	i	i	i	i	i	i
Cn1c(SCC(=O)N2c3ccccc3Sc3ccc(Cl)cc32)nnc1-c1ccco1	i	i	i	i	i	i	nt	nt	nt
CCC1(C)NC(=O)N(CC(=O)c2cc(C)n(C3CC3)c2C)C1=O (stereo not drawn)	i	nt	nt	i	nt	nt	nt	nt	nt
O=C(CCSCc1ccc(Cl)cc1)NCCc1ccccc1	i	i	i	i	i	142	i	i	i
CCN1CCN(c2cc(C)c3cc(NC(=O)CCC(=O)Nc4ccc(OC)c(OC)c4)ccc3n2)CC1	i	i	nt	i	i	i	nt	nt	nt
COc1cccc(NC(=O)CSc2nc3c(sc4ccccc43)c(=O)n2CCN(C)C)c1	i	147.0	i	i	i	i	i	i	i
COc1ccc(-c2cc(=O)c3c(OC)c(OC)c(OC)c(OC)c3o2)cc1OC	i	i	i	i	i	68.0![inhibitor]	i	i	i
CCn1c2ccccc2c2cc(NC(C)=O)ccc21	i	i	i	i	i	i	nt	nt	nt
Cc1ccc(NC(=O)CSc2nc3nc(C)cc(C)c3c(=O)[nH]2)cc1	i	-1.0[inhibitor]	i	i	i	0.0[inhibitor]	i	i	i
Cc1nc(CS(=O)(=O)c2ccc(Cl)cc2)sc1C(=O)O	i	i	i	i	i	129	i	i	i
Cn1c(=O)c2c(nc(OC3CCCC3)n2C)n(C)c1=O	i	nt	nt	i	nt	nt	nt	nt	nt
CCc1nnc(NS(=O)(=O)c2ccc(N=Cc3c(C)[nH]n(-c4ccc(C)c(C)c4)c3=O)cc2)s1	i	i	i	i	i	160	i	i	i
N#Cc1nc(-c2cccc3ccccc23)oc1NCCN1CCCCC1	i	159	i	i	i	i	i	i	i
CCOc1ccc(Oc2c(/C=N/NC(=O)C3CC3)c(C)nn2-c2ccccc2)cc1	i	i	i	i	i	131	i	i	i

Compound activity (PubChem BioAssay)
